From the RNAGym collection of RNA variant scans (doi:10.1038/nmeth.2970)

B1: NELF-E aptamer (parent)
chain: CCCAACGACUGCCGAGCGAGAUUACGCUUGAGCGCCCCACUGAGGAUGCCCACGGGCGAUUGGGGCACGG

Variants of: B1
Assay: HiTS-RAP
Conditions: with NELF-E (Drosophila)
How it was run: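 Aptamer DNA templates bearing a T7 promoter and a ter site were sequenced on an Illumina GAIIx flowcell. T7 RNA polymerase then transcribed them in situ, and GST-Tus halted transcription over 30 minutes at 37°C. After a 30-minute room-temperature equilibration with NELF-E-mOrange at 0.064 to 1000 nM in HEPES binding buffer, clusters were imaged, using only the first binding curve. Intensities normalised to sequencing intensity were averaged per sequence and fitted with weighted Hill fits to give Kd, retaining only fits whose variance stayed under 1,000,000.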

CCCAACGACUGUCGAGCGAGAUUACGCUUGAGCGCCCCGCUGAGGAUGCCCACGGGCGAUUGGGGCACGG [C12U A39G] and CCCAACGACUGUCGAGCGAGAUUACGCUUGAGCGCCCCACUGAGGAUGCCCACGGGCGAUUGGGGCACGG [C12U] are within 1.5-fold of each other in Kd: 6.76 nM for the first, 4.54 nM for the second.

CCCAACGACUGGCGAGCGAGAUUACGCUUGAGCGCCCCACUGAGGAUGCCCACGGGCGAUUGGGGCACGG [C12G] and CCCAACGACUGGCGAGCGAGAUUACGCUUGAGUGCCCCACUGAGGAUGCCCACGGGCGAUUGGGGCACGG [C12G C33U] are within 1.5-fold of each other in Kd: 5.44 nM for the first, 6 nM for the second.

CCCAACGACUGGCGAGCGAUAUUACGCUUGAGCGCCCCACUGAGGAUGCCCACGGGCGAUUGGGGCACGG [C12G G20U] and CCCAACGACUGUCGAUCGAGAUUACGCUUGAGCGCCCCACUGAGGAUGCCCACGGGCGAUUGGGGCACGG [C12U G16U] are within 1.5-fold of each other in Kd: 7.97 nM for the first, 5.76 nM for the second.

CCCAACGACUGGCGAGCGGGAUUACGCUUGAGCGCCCCACUGAGGAUGCCCACGGGCGAUUGGGGCACGG [C12G A19G] and CCCAACGACUGGCGAGCGAGAUUACGCUUGAGCGCCCCACGGAGGAUGCCCACGGGCGAUUGGGGCACGG [C12G U41G] are within 1.5-fold of each other in Kd: 5.93 nM for the first, 5.67 nM for the second.

CCCAACGACUGGCGGGCGAGAUUACGCUUGAGCGCCCCACUGAGGAUGCCCACGGGCGAUUGGGGCACGG [C12G A15G] and CCCAACGACUGGCGUGCGAGAUUACGCUUGAGCGCCCCACUGAGGAUGCCCACGGGCGAUUGGGGCACGG [C12G A15U] are within 1.5-fold of each other in Kd: 6.14 nM for the first, 6.36 nM for the second.

First: CCCAACGACUGGCGAGCGAGAUUACGCUUGAGCGCCCCGCUGAGGAUGCCCACGGGCGAUUGGGGCACGG [C12G A39G]
Second: CCCAACGACUGGCGAGCGAGAUUACGCUUGAGCGCCCCUCUGAGGAUGCCCACGGGCGAUUGGGGCACGG [C12G A39U]
The Kd of the first is 2.4-fold lower: 10.3 nM for the first, 25 nM for the second. The first binds more tightly here.

CCCAACGACUGGCGAGCGAGAUUACGCUUGAGCGCCCCACUGAGGAUGCCCACGGGCGAUUGGGGUACGG [C12G C66U] and CCCAACGACUGGCGAGCGAGAUUACGCUUGAGCGCCCCACUGAGGAUGCCCACGGGCGAUUGGGGCGCGG [C12G A67G] are within 1.5-fold of each other in Kd: 6.17 nM for the first, 6.86 nM for the second.

CCCAACGACUGGCGAGCGAGAUUACGCUUGAGCGCCCCACUGAGGAUGCCCACGGGCGAUUGGGGCUCGG [C12G A67U] and CCCAACGACUGGCGAGCGAGAUUACGCGUGAGCGCCCCACUGAGGAUGCCCACGGGCGAUUGGGGCACGG [C12G U28G] are within 1.5-fold of each other in Kd: 7.12 nM for the first, 8.85 nM for the second.

CCCAACGACUGGCGAGCGAGAUUACGCCUGAGCGCCCCACUGAGGAUGCCCACGGGCGAUUGGGGCACGG [C12G U28C] and CCCAACGACUGGCGAGCGAGAUUACGCAUGAGCGCCCCACUGAGGAUGCCCACGGGCGAUUGGGGCACGG [C12G U28A] are within 1.5-fold of each other in Kd: 8.42 nM for the first, 6.47 nM for the second.

CCCAACGACUGGCGAGCGAGAUUGCGCUUGAGCGCCCCACUGAGGAUGCCCACGGGCGAUUGGGGCACGG [C12G A24G] and CCCAACGACUGGCGAGCGAGAUUACGCUUGGGCGCCCCACUGAGGAUGCCCACGGGCGAUUGGGGCACGG [C12G A31G] are within 1.5-fold of each other in Kd: 5.9 nM for the first, 7.14 nM for the second.

CCCAACGACUGGCAAGCGAGAUUACGCUUGAGCGCCCCACUGAGGAUGCCCACGGGCGAUUGGGGCACGG [C12G G14A] and CCCAACGACUGGCUAGCGAGAUUACGCUUGAGCGCCCCACUGAGGAUGCCCACGGGCGAUUGGGGCACGG [C12G G14U] are within 1.5-fold of each other in Kd: 5.91 nM for the first, 6.28 nM for the second.

Compared with CCCAACGACUGUCGAGGGAGAUUACGCUUGAGCGCCCCACUGAGGAUGCCCACGGGCGAUUGGGGCACGG [C12U C17G], CCCAACGACUGGCGAGCGAGAUUACGCUUGAGCGCCCCAUUGAGGAUGCCCACGGGCGAUUGGGGCACGG [C12G C40U] is 20-fold higher in Kd: 6.2 nM for the first, 126 nM for the second.

CCCAACGACUGGCGAGCGAGAUUACGCUUGAGCGCCCCACUGAGGAUGCCCACGGGUGAUUGGGGCACGG [C12G C57U] and CCCAACGACUGGCGAGCGAGAUUACGCUUGAGCGCCCCACUGAGGAUGCCCACGGUCGAUUGGGGCACGG [C12G G56U] are within 1.5-fold of each other in Kd: 6.51 nM for the first, 6.08 nM for the second.

CCCAACGACUGGCGAGCGAGAUUACGCUUGAGCGCCCCACUGAGGAUGCCCAUGGGCGAUUGGGGCACGG [C12G C53U] and CCCAACGACUGGCGAGCAAGAUUACGCUUGAGCGCCCCACUGAGGAUGCCCACGGGCGAUUGGGGCACGG [C12G G18A] are within 1.5-fold of each other in Kd: 5.74 nM for the first, 7.26 nM for the second.

Going from CCCAACGACUGGCGAGCGAGAUUAGGCUUGAGCGCCCCACUGAGGAUGCCCACGGGCGAUUGGGGCACGG [C12G C25G] to CCCAACGACUGGCGAGCGAGAUUACGCUUGAGCACCCCACUGAGGAUGCCCACGGGCGAUUGGGGCACGG [C12G G34A], the Kd rises from 4.47 nM to 7.36 nM (1.6-fold).

CCCAACGACUGGCGAGCGAGAUUACGCUUGAGCGCCCCACUGAGGAUGCCCACGGGCGAUUUGGGCACGG [C12G G62U] and CCCAACGACUGGCGAGCGAGAUUACGCUUGAGCGCCCCACUGAGGAUGCCCACGUGCGAUUGGGGCACGG [C12G G55U] are within 1.5-fold of each other in Kd: 10.8 nM for the first, 8.9 nM for the second.

CCCAACGACUGGCGAGCGAGAUUACGCUUGAGCGCCCCACUGAGGAUGCCCACGAGCGAUUGGGGCACGG [C12G G55A] and CCCAACGACUGUCGAGCGAGAUUACGCUUGGGCGCCCCACUGAGGAUGCCCACGGGCGAUUGGGGCACGG [C12U A31G] are within 1.5-fold of each other in Kd: 7.66 nM for the first, 6.76 nM for the second.

CCCAACGACUGGCGAGCGAGAUUACGCUUGAGCGCUCCACUGAGGAUGCCCACGGGCGAUUGGGGCACGG [C12G C36U] and CCCAACGACUGGCGAGCGAGAUUACGCUUGAGCGCCGCACUGAGGAUGCCCACGGGCGAUUGGGGCACGG [C12G C37G] are within 1.5-fold of each other in Kd: 7.29 nM for the first, 7.38 nM for the second.

First: CCCAACGACUGGCGAGCGAGAUUACGCUUGAGCGCCUCACUGAGGAUGCCCACGGGCGAUUGGGGCACGG [C12G C37U]
Second: CCCAACGACUGGCGAGCGAGAUUACGCUUGAGCGCCCCACUGAGGAUACCCACGGGCGAUUGGGGCACGG [C12G G48A]
The Kd of the first is 1.8-fold higher: 16.6 nM for the first, 9.02 nM for the second. The second binds more tightly here.

For CCCAACGACUGUCUAGCGAGAUUACGCUUGAGCGCCCCACUGAGGAUGCCCACGGGCGAUUGGGGCACGG [C12U G14U], the Kd was 8.16 nM.
